According to ChEMBL document CHEMBL1157779, “Merging the structural motifs of functionalized amino acids and alpha-aminoamides: compounds with significant anticonvulsant activities” (J Med Chem, 2010):
Calls of active or inactive are those of the source.

Key:
Mus musculus [1] = assay: Anticonvulsant activity in ip dosed albino mouse assessed as inhibition of maximal electroshock-induced seizures after […]; assay type: functional
Rattus norvegicus [2] = assay: Antiallodynic activity in Sprague-Dawley albino rat sciatic nerve ligation model of neuropathic pain assessed as fold attenuation of mechanical allodynia at 12 mg/kg, ip after 1 hr relative to control; assay type: functional; conditions: route intraperitoneal
In short: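 Male albino Sprague-Dawley rats; sciatic nerve ligated on right side, sham exposure on left; after 7 d recovery, animals on wire mesh platform, 30–60 min acclimation. Baseline 50% paw withdrawal threshold by calibrated von Frey fibres held 6 s, stepping down after a positive response; threshold re-measured after 12 mg/kg ip at time-to-peak effect in MES test.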

Mus musculus [3] = assay: Antiinflammatory activity in albino mouse assessed as reduction in formalin-induced late inflammation at 15 mg/kg, ip relative to control; assay type: functional; parameters: scale not given: the % may be the effect or the level left; conditions: route intraperitoneal
In short: (§1)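 Male albino mice, 16 per trial (8 given vehicle ip, 8 given 15 mg/kg ip); 0.5% formalin injected into hind paw; paw-licking time recorded in 2 min intervals for 45 min; acute and late (inflammatory) phases expressed as percent of control.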

Mus musculus [4] = species on record: Mus musculus; assay: Protective index, ratio of TD50 for albino mouse to anticonvulsant ED50 for albino mouse; assay type: functional
Rattus norvegicus [5] = species on record: Rattus norvegicus; assay: Protective index, ratio of TD50 for Sprague-Dawley albino rat to anticonvulsant ED50 for Sprague-Dawley albino rat; assay type: functional
In short: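 Rat, oral: behavioral-toxicity TD50 divided by MES ED50, both in mg/kg.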

Mus musculus [6] = assay: Antiinflammatory activity in albino mouse assessed as reduction in formalin-induced acute inflammation at 15 mg/kg, ip relative to control; assay type: functional; parameters: scale not given: the % may be the effect or the level left; conditions: route intraperitoneal; in short: as §1
Rattus norvegicus [7] = assay: Anticonvulsant activity in po dosed Sprague-Dawley albino rat assessed as inhibition of maximal electroshock-induced seizures after 0.5 hrs; assay type: functional
Mus musculus [8] = assay: Anticonvulsant activity in albino mouse assessed as protection against subcutaneous metrazole-induced seizures up to 300 mg/kg, ip after 4 hrs; assay type: functional, organism-based; parameters: dose 300 mg/kg
In short: (§2)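 Male albino Carworth Farms No. 1 mice dosed ip under NIH Anticonvulsant Screening Program; subcutaneous Metrazol seizure challenge at 0.5 and 4 h after doses up to 300 mg/kg.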

Rattus norvegicus [9] = assay: Behavioral toxicity in po dosed Sprague-Dawley albino rat after 0.5 hrs; assay type: organism-based; conditions: in vivo
In short: (§3)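 Oral dosing in male albino Sprague-Dawley rats with behavioral toxicity observation at set times after dosing, doses up to 500 mg/kg.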

Mus musculus [10] = assay: Anticonvulsant activity in albino mouse assessed as protection against subcutaneous metrazole-induced seizures up to 300 mg/kg, ip after 0.5 hrs; assay type: functional, organism-based; parameters: dose 300 mg/kg; in short: as §2
Mus musculus [11] = assay: Anticonvulsant activity in ip dosed albino mouse assessed as protection against 6 Hz electric shock-induced seizures after […]; assay type: functional
[12] = Toxicity in ip dosed albino mouse by rotarod test; assay type: organism-based; conditions: in vivo
In short: (§4)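 Male albino Carworth Farms No. 1 mice dosed ip; neurological impairment by rotorod test at set times; TD50 (mg/kg) determined for compounds active in MES.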

Mus musculus [13] = assay: Anticonvulsant activity in ip dosed albino mouse assessed as protection against subcutaneous metrazole-induced seizures; assay type: functional
In short: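 Subcutaneous Metrazol seizure model in male albino Carworth Farms No. 1 mice, ip dosing. Doses up to 300 mg/kg tested at two time points (0.5 and 4 h).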

Mus musculus [14] = assay: Anticonvulsant activity in ip dosed albino mouse assessed as inhibition of maximal electroshock-induced seizures; assay type: functional
In short: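 Male albino Carworth Farms No. 1 mice dosed intraperitoneally; screened via the NIH Anticonvulsant Screening Program. Protection scored as blocking of hind limb extension after maximal electroshock. Median effective dose (ED50, mg/kg) obtained in quantitative evaluations of active compounds. Rotorod test gave TD50 for neurological impairment, and PI = TD50/ED50.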

[15] = (§5) Toxicity in ip dosed albino mouse after 0.5 hrs by rotarod test; assay type: organism-based; conditions: albino, in vivo
Rattus norvegicus [16] = assay: Anticonvulsant activity in po dosed Sprague-Dawley albino rat assessed as inhibition of maximal electroshock-induced seizures after 4 hrs; assay type: functional
In short: (§6)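 Male albino Sprague-Dawley rats dosed orally; maximal electroshock seizures, protection scored as blockade of hind limb extension, tested at set times after dosing; ED50 in mg/kg from quantitative evaluation for active compounds.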

Mus musculus [17] = assay: Anticonvulsant activity in ip dosed albino mouse assessed as inhibition of maximal electroshock-induced seizures after 0.5 hrs; assay type: functional
Rattus norvegicus [18] = assay: Anticonvulsant activity in po dosed Sprague-Dawley albino rat assessed as inhibition of maximal electroshock-induced seizures after 1 hr; assay type: functional; in short: as §6
[19] = Behavioral toxicity in po dosed Sprague-Dawley albino rat after […]; assay type: organism-based; conditions: in vivo
Rattus norvegicus [20] = assay: Anticonvulsant activity in po dosed Sprague-Dawley albino rat assessed as inhibition of maximal electroshock-induced seizures; assay type: functional; in short: as §6
Mus musculus [21] = assay: as §5; assay type: organism-based; conditions: in vivo, 0.5 h
Mus musculus [22] = assay: Anticonvulsant activity in ip dosed albino mouse assessed as inhibition of maximal electroshock-induced seizures after 4 hrs; assay type: functional
In short: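 Male albino Carworth Farms No. 1 mice given compound ip; maximal electroshock applied and protection scored as blockade of hind limb extension; identification screening, then ED50 (mg/kg) from quantitative testing for active compounds.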

Rattus norvegicus [23] = assay: (§7) Behavioral toxicity in po dosed Sprague-Dawley albino rat after 4 hrs; assay type: organism-based; conditions: in vivo, 4 h; in short: as §3
[24] = Behavioral toxicity in po dosed Sprague-Dawley albino rat after 0.25 to 4 hrs; assay type: organism-based; conditions: in vivo; in short: as §3
Rattus norvegicus [25] = assay: Anticonvulsant activity in po dosed Sprague-Dawley albino rat assessed as inhibition of maximal electroshock-induced seizures after 0.25 to 4 hrs; assay type: functional; in short: as §6
[26] = Toxicity in ip dosed albino mouse after 4 hrs by rotarod test; assay type: organism-based; conditions: in vivo; in short: as §4
[27] = as §7; assay type: organism-based; conditions: Sprague-Dawley, in vivo; in short: as §3
Rattus norvegicus [28] = assay: Behavioral toxicity in po dosed Sprague-Dawley albino rat; assay type: organism-based; conditions: in vivo
Rattus norvegicus [29] = assay: Anticonvulsant activity in po dosed Sprague-Dawley albino rat assessed as inhibition of maximal electroshock-induced seizures after 2 hrs; assay type: functional
[30] = Toxicity in ip dosed albino mouse after […] by rotarod test; assay type: organism-based; conditions: in vivo

## COC[C@@H](NC(C)=O)C(=O)NCc1ccc(OCc2cccc(F)c2)cc1
Mus musculus [1]
  ED50: 13 mg/kg
Rattus norvegicus [2]
  fold change (FC): 11.2
Mus musculus [3]
  Activity: 44%
Mus musculus [4]
  Ratio TD50/ED50: 2
Rattus norvegicus [5]
  Ratio TD50/ED50: >36
Mus musculus [6]
  Activity: 35%
Rattus norvegicus [7]
  ED50: 14 mg/kg
Mus musculus [8]
  Activity: inactive
Rattus norvegicus [9]
  TD50: > 500 mg/kg
Mus musculus [10]
  Activity: inactive
Mus musculus [11]
  ED50: 10 mg/kg

## C[C@H](NCc1ccc(OCc2cccc(F)c2)cc1)C(N)=O [SAFINAMIDE]
[12]
  TD50: 630 mg/kg
Mus musculus [4]
  Ratio TD50/ED50: 78
Mus musculus [13]
  ED50: 27 mg/kg
Mus musculus [8]
  Activity: inactive
Mus musculus [10]
  Activity: inactive
Mus musculus [14]
  ED50: 8 mg/kg

## COC[C@@H](NC(C)=O)C(=O)NCc1ccc(/C=C/c2cccc(F)c2)cc1
[15]
  TD50 at 0.5 h: 100 mg/kg
Rattus norvegicus [16]
  ED50: 30 mg/kg
Mus musculus [17]
  ED50: 30 mg/kg
Rattus norvegicus [18]
  ED50: 30 mg/kg
Mus musculus [11]
  ED50: < 30 mg/kg
[19]
  TD50 at […]: > 30 mg/kg

## COC[C@@H](NC(C)=O)C(=O)NCc1ccc(OCc2ccccc2F)cc1
Mus musculus [1]
  ED50: 6.7 mg/kg

## CCCC(CCC)C(=O)[O-].[Na+] [VALPROATE SODIUM]
Mus musculus [1]
  ED50: 270 mg/kg
Mus musculus [8]
  Activity: inactive
Mus musculus [10]
  Activity: inactive

## O=C1NC(=O)C(c2ccccc2)(c2ccccc2)N1
Mus musculus [8]
  Activity: inactive
Mus musculus [10]
  Activity: inactive

## COCC(NCc1ccc(OCc2cccc(F)c2)cc1)C(N)=O (racemic)
Mus musculus [13]
  ED50: > 300 mg/kg
[15]
  TD50 at 0.5 h: 100 mg/kg
Mus musculus [17]
  ED50: 30 mg/kg

## COC[C@H](NC(C)=O)C(=O)NCc1ccc(OCc2cccc(F)c2)cc1
Mus musculus [8]
  Activity: inactive
Mus musculus [10]
  Activity: inactive

## CC(=O)N[C@H](C)C(=O)NCc1ccc(OCc2cccc(F)c2)cc1
Rattus norvegicus [20]
  ED50: 21 mg/kg
Rattus norvegicus [5]
  Ratio TD50/ED50: >16
Mus musculus [21]
  TD50: > 300 mg/kg
Rattus norvegicus [16]
  ED50: 31 mg/kg
Mus musculus [8]
  Activity: inactive
Mus musculus [10]
  Activity: inactive
Mus musculus [22]
  ED50: < 100 mg/kg
Mus musculus [17]
  ED50: > 30 mg/kg
Rattus norvegicus [23]
  TD50: > 500 mg/kg

## CC(=O)N[C@@H](C)C(=O)NCc1ccc(OCc2cccc(F)c2)cc1
Mus musculus [8]
  Activity: inactive
Mus musculus [10]
  Activity: inactive
Mus musculus [22]
  ED50: > 300 mg/kg
Mus musculus [17]
  ED50: 100 mg/kg
[24]
  TD50: > 30 mg/kg
Rattus norvegicus [25]
  ED50: > 30 mg/kg

## CC(=O)N[C@@H](C(=O)NCc1ccc(OCc2cccc(F)c2)cc1)C(C)(C)C
[26]
  TD50 at 4 h: 300 mg/kg
Mus musculus [21]
  TD50: > 300 mg/kg
Mus musculus [8]
  Activity: inactive
Mus musculus [10]
  Activity: inactive
Mus musculus [22]
  ED50: > 300 mg/kg

## NC(=O)C(NCc1ccc(OCc2cccc(F)c2)cc1)c1ccco1.O=C(O)C(=O)O (racemic)
Mus musculus [13]
  ED50: 100 mg/kg
[15]
  TD50 at 0.5 h: 100 mg/kg
Mus musculus [17]
  ED50: 10 mg/kg

## CC(=O)NC(C(=O)NCc1ccc(OCc2cccc(F)c2)cc1)c1ccccn1 (racemic)
Mus musculus [8]
  Activity: inactive
Mus musculus [10]
  Activity: inactive
Mus musculus [17]
  ED50: 28 mg/kg
[27]
  TD50 at 4 h: > 30 mg/kg

## CC(=O)N[C@@H](C(=O)NCc1ccc(OCc2cccc(F)c2)cc1)C(C)C
Rattus norvegicus [20]
  ED50: > 30 mg/kg
[26]
  TD50 at 4 h: > 300 mg/kg
Mus musculus [8]
  Activity: inactive
Mus musculus [10]
  Activity: inactive
Mus musculus [22]
  ED50: > 300 mg/kg
Rattus norvegicus [28]
  TD50: > 30 mg/kg

## COC[C@@H](NC(C)=O)C(=O)NCc1ccc(COc2cccc(F)c2)cc1
Mus musculus [1]
  ED50: 5.9 mg/kg
Rattus norvegicus [29]
  ED50: 19 mg/kg
Mus musculus [4]
  Ratio TD50/ED50: 1.8
Rattus norvegicus [5]
  Ratio TD50/ED50: >21
[30]
  TD50 at […]: 10 mg/kg
